From ChEMBL document CHEMBL1130341, “Novel indole-2-carboxamide and cycloalkeno[1,2-b]indole derivatives. Structure-activity relationships for high inhibition of human LDL peroxidation” (J Med Chem, 1997)

Tests used:
[1] = Tested for inhibition of copper induced lipid peroxidation in human low density lipoproteins (LDL); assay type: functional
Method in brief: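 LDL isolated by ultracentrifugation from pooled plasma of healthy normolipidemic human donors. Oxidation driven by copper for 3 h at 24 °C. Compounds in DMSO added just before oxidation, at 10 concentrations from 10^-7 to 10^-3 M, in duplicate. TBARS measured by the Yagi method. IC50 by linear regression; also given as an activity ratio versus probucol.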

[2] = Activity ratio versus Probucol in lipid peroxidation; assay type: functional
Method in brief: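 LDL isolated by ultracentrifugation from pooled plasma of healthy normolipidemic human donors. Compounds were added in DMSO just before copper-induced oxidation (3 h, 24 °C). Ten concentrations from 10^-7 to 10^-3 M were tested in duplicate. Read-out was TBARS inhibition (Yagi method), and IC50 came from linear regression. Activity was expressed as a ratio versus probucol to correct for LDL batch variation.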

[3] = organism: Bos taurus; test: Inhibitory concentration against protection of bovine endothelial cells against cytotoxicity of oxidised LDL; assay type: functional; details: Endothelial cell
Method in brief: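 Cells kept 48 h in the presence of oxidized LDL, washed twice with PBS. Viability read by MTT (250 µg mL^-1 in phenol red-free RPMI, 2 h, 37 °C), solubilized in DMSO, OD 540 nm, expressed as % of cells grown without oxidized LDL. Six concentrations, five assays each; IC50 by linear regression.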

[4] = organism: Rattus norvegicus; test: Inhibitory concentration against KCL-induced rat thoracic contraction; assay type: functional
Method in brief: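 Isolated rat aorta contracted with hyperpotassic solution (KCl 60 mM). Inhibition of contraction measured at eight concentrations, 10^-8 to 3 × 10^-5 M, each in duplicate, on two separate preparations. IC50 obtained from the concentration-response curve by linear regression. Flunarizine as reference.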

[5] = system: Endothelial cell; test: Inhibitory concentration against 15-lipoxygenase, by inhibiting 15-HETE production by human umbilical vein endothelial cells (HUVEC) stimulated by calcium ionophore A 23187 at concentration of 10e-5 M.; assay type: cell-based
Method in brief: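 HUVEC (isolated) preincubated 15 min at 37 °C with compound at 10^-5 M in DMSO, in triplicate; stimulated with calcium ionophore A 23187 (5 × 10^-6 M in DMSO).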

Structure (SMILES)	IC50 [1]	IC50 [4]	Ratio [2]	IC50 [3]	inhibition [5]
CC(C)(Sc1cc(C(C)(C)C)c(O)c(C(C)(C)C)c1)Sc1cc(C(C)(C)C)c(O)c(C(C)(C)C)c1 [PROBUCOL]	5 µM				
CCCCCCCCN(C(=O)c1cc2cc(O)ccc2[nH]1)c1ccccc1	10 µM		0.3		
Oc1ccc2[nH]c3c(c2c1)CCCCCC3	0.5 µM		2		
COc1ccc2[nH]c3c(c2c1)CCCC3	1 µM		3		
COc1cccc(N(C)C(=O)c2cc3cc(OC)ccc3n2C)c1	200 µM		0.01		
Cn1c(C(=O)N2CCN(C(c3ccc(F)cc3)c3ccc(F)cc3)CC2)cc2cc(O)ccc21	0.6 µM	1.5 µM	5	0.14 µM	
CN(C(=O)c1cc2cc(O)ccc2[nH]1)c1ccccc1	1 µM		1		
CCCCCCN(C(=O)c1cc2cc(O)ccc2[nH]1)c1ccccc1	0.1 µM		10		
COc1ccc2[nH]c(C(=O)N(C)c3ccccc3)cc2c1	> 1000 µM		< 0.001		
COc1ccc(CN2CCN(C(=O)c3cc4cc(O)ccc4[nH]3)CC2)c(OC)c1OC	5 µM		1		
Cn1c2c(c3cc(O)ccc31)CCCC2	0.6 µM		3		
CCCCCCCCN(C(=O)c1cc2cc(SCC)ccc2[nH]1)c1ccccc1	100 µM		0.03		
COc1cc(NC(=O)c2cc3cc(O)ccc3[nH]2)cc(OC)c1OC	0.8 µM		3.8		
CCSc1ccc2c(c1)c1c(n2C)CCCC1	20 µM		0.1		
Cn1c2c(c3cc(O)ccc31)CCCCCC2	0.1 µM		10		
Cn1c2c(c3cc(O)ccc31)CCCCC2	0.1 µM				62%

Now from value to molecule, other results behind:

IC50 [1]	IC50 [4]	Structure (SMILES)	Ratio [2]	IC50 [3]	inhibition [5]
0.9 µM		COc1ccc2[nH]c(C(=O)Nc3ccccc3)cc2c1	2.2		
90 µM		COc1ccc2c(c1)cc(C(=O)N(C)c1ccccc1)n2C	0.02		
1 µM		CCCCN(C(=O)c1cc2cc(O)ccc2n1C)c1ccccc1	3		
< 0.1 µM		CN(C(=O)c1cc2cc(O)ccc2n1C)c1cccc(Cl)c1	> 20		
0.2 µM		CN(C(=O)c1cc2cc(O)ccc2n1C)c1ccccc1	10		
1 µM		O=C(Nc1ccccc1)c1cc2cc(O)ccc2[nH]1	3		
0.9 µM		Cn1c(C(=O)Nc2ccccc2)cc2cc(O)ccc21	0.3		
1 µM		Cn1c(C(=O)Nc2cccc(Cl)c2)cc2cc(O)ccc21	0.8		
0.8 µM		CN(C(=O)c1cc2cc(O)ccc2n1C)c1cccc(Br)c1	2.5		
0.2 µM		CCCCCCN(C(=O)c1cc2cc(O)ccc2n1C)c1ccccc1	5		
1 µM		CN(C(=O)c1cc2cc(O)ccc2n1C)c1cccc(C(F)(F)F)c1	0.5		
